Experiment [1] concerns Nucleic Acid. Nature of the experiment: Compound was tested on efficacy of Cross-Linking of pBR322 DNA, Na2S2O4. Type of experiment: functional. The gist of the method: (§1)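 pBR322 DNA linearized with EcoRI and 3'-end labeled with α-³²P-dATP by Klenow. About 100 ng was mixed with drug at various concentrations in 10 mM sodium phosphate/1 mM EDTA, pH 7.5, argon-deaerated, then reduced with dithionite for 45 min at room temperature. It was then denatured in 30% DMSO strand-separation buffer at 90 °C for 5 min, run on 1% agarose, and the cross-linked fraction quantified by phosphorimaging.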

For experiment [2], the system named is Nucleic Acid. In words: Apparent binding constant against calf thymus DNA was determined. Type of experiment: nucleic-acid assay. The following applies: Bos taurus.
Experiment [3] relates to Nucleic Acid. Nature of the experiment: Concentration of compound required for cross linking 5% of tyrT DNA, Na2S2O4. Type of experiment: functional. Summed up:
(§2)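 The 5'-³²P-labeled 162-bp tyrT DNA fragment (10 ng) was mixed with drug at various concentrations in Tris/EDTA buffer and deaerated with nitrogen. Dithionite was added from a 50 mM stock, and the mix was kept on ice in the dark for 1 h. After ethanol precipitation it was denatured at 94 °C for 4 min and run on an 8% denaturing polyacrylamide gel; cross-linked species were quantified by phosphor screen.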

Experiment [4] deals with Nucleic Acid. Nature of the experiment: Concentration of compound required for cross linking 50% of T-7 DNA, Acid. Type of experiment: functional. The gist of the method:
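T-7 coliphage DNA was incubated with drug at 5–200 μM in citrate phosphate, 10 mM Na⁺, pH 4.0, aerobically for 4 h. The cross-linked fraction came from Hoechst 33258 fluorescence (ex 355/em 460 nm) read before and after a 95 °C heat and ice chill, relative to a drug-free control; ICL50 is the drug concentration giving 50% cross-linking.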

A further experiment deals with Tumor Cell line. Nature of the experiment: In vitro anticancer activity against cultured 60 human tumor cell lines. Type of experiment: functional. The gist of the method: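 NCI screen panel of about 60 human tumor cell lines from nine tissue types. GI50 is the concentration causing 50% growth inhibition, reported as the mean-graph midpoint (mean of the individual cell-line GI50 values).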

Experiment [5] relates to Nucleic Acid. In words: Compound was tested on efficacy of Cross-Linking of pBR322 DNA, acid at 40 uM. Type of experiment: functional. Summed up:
(§3)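 The 3'-³²P-labeled, EcoRI-linearized pBR322 DNA was incubated with drug in 10 mM sodium phosphate, pH 4, aerobically for 2 h with no reductant. It was heat-denatured in DMSO strand-separation buffer and separated on 1% agarose, and percent cross-linked DNA was quantified by phosphorimaging.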

The test system of experiment [6] is Nucleic Acid. Nature of the experiment: Compound was tested on efficacy of Cross-Linking of tyrT DNA, acid at a concentration 400 uM. Type of experiment: functional. Summed up:
(§4)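 The labeled 162-bp tyrT DNA fragment was incubated with drug in citrate phosphate, pH 4.0, aerobically for 2 h. It was ethanol-precipitated, denatured at 94 °C for 4 min, and resolved on an 8% denaturing polyacrylamide gel at about 55 °C; cross-linked bands were detected by phosphor screen.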

Experiment [7] has as its system Nucleic Acid. Nature of the experiment: Concentration of compound required for cross linking 50% of tyrT DNA, Na2S2O4. Type of experiment: functional. Summed up: as §2
The subject of experiment [8] is Nucleic Acid. Nature of the experiment: Concentration of compound required for cross linking 50% of T-7 DNA, Na2S2O4. Type of experiment: functional. Summed up: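 T-7 coliphage DNA (100 μM) with drug at 0.5–15 μM in 0.015 M Tris·HCl, pH 7.4, was deaerated and given a 10-fold molar excess of Na₂S₂O₄ for 60 min under argon. Hoechst 33258 (100 nM) fluorescence (ex 355/em 460 nm) was read before and after heating at 95 °C and chilling. Cross-linked fraction was taken relative to a drug-free control; ICL50 is the concentration giving 50% cross-linked DNA.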

The test system of experiment [9] is Nucleic Acid. Nature of the experiment: Concentration of compound required for cross linking 50% T-7 DNA, Acid. Type of experiment: functional. Summed up:
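T-7 coliphage DNA (100 μM) with drug at 5–200 μM in citrate phosphate buffer, 10 mM Na+, pH 4.0, incubated aerobically 4 h. Diluted into 5 mM Tris/0.5 mM EDTA pH 8.0 with 100 nM Hoechst 33258; fluorescence (ex 355/em 460 nm) read before and after heat denaturation (95 °C, 5 min), ice chill and room-temperature renaturation. Cross-linked fraction computed against drug-free controls; ICL50 = drug concentration giving 50% cross-linked DNA.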

Experiment [10] relates to Nucleic Acid. Nature of the experiment: Compound was tested on efficacy of Cross-Linking of tyrT DNA, acid at >400 uM. Type of experiment: functional. The gist of the method: as §4
In experiment [11] the test system is Nucleic Acid. In words: Compound was tested on efficacy of Cross-Linking of pBR322 DNA, acid at 1 uM. Type of experiment: functional. The gist of the method:
as §3

Experiment [12] deals with Nucleic Acid. Nature of the experiment: Concentration of compound required for cross linking 50% of pBR322 DNA, Na2S2O4. Type of experiment: functional. The gist of the method: as §1

Where only a bound is given, the exact number is not on record here.

In the case of `CO[C@@]12[C@H](COC(N)=O)C3=C(C(=O)C(C)=C(NCCCCNC4=C(C)C(=O)C5=C(C4=O)[C@@H](OC(N)=O)[C@@]4(OC)[C@H]6N[C@H]6CN54)C3=O)N1C[C@@H]1N[C@@H]12`, the ICL50 in the experiment on Nucleic Acid [1] is 3.8 µM; in the experiment on Nucleic Acid [4] it was more than 200 µM; in the experiment with Nucleic Acid [7], “Infinity”; in the experiment on Nucleic Acid [8], 2.6 µM. Moreover, the K app with Nucleic Acid [2] was 50000 M⁻¹. Moreover, the ICL5 in the experiment on Nucleic Acid [3] was determined as 20 µM. Also, the GI50 in the experiment with Tumor Cell line was 69.2 µM. For the same molecule, the Cross linking is less than 10% with Nucleic Acid [5] and 0.6% in the experiment with Nucleic Acid [6].
`CO[C@@]12[C@H](COC(N)=O)C3=C(C(=O)C(C)=C(N)C3=O)N1C[C@@H]1N[C@@H]12` [MITOMYCIN]: in the experiment with Nucleic Acid [2], the K app turned out to be 17000 M⁻¹. The ICL50 was more than 200 µM in the experiment on Nucleic Acid [9], “Infinity” in the experiment on Nucleic Acid [7] and 10 µM with Nucleic Acid [8]. The same molecule came in with an ICL5 in the experiment on Nucleic Acid [3] of 55 µM. Moreover, halving of growth with Tumor Cell line (GI50) required 0.832 µM.
Take `CO[C@@]12[C@H](COC(N)=O)C3=C(C(O)=C(C)/C(=N\CCCN(C)CCC/N=C4/C(=O)C5=C(C(O)=C4C)N4CC6NC6[C@]4(OC)[C@@H]5COC(N)=O)C3=O)N1C[C@@H]1N[C@@H]12` (some centres not stated): in the experiment on Nucleic Acid [2], the K app came to 80000 M⁻¹. In the experiment on Nucleic Acid [10], this molecule yielded a Cross linking of 1.8%. The same molecule came in with an ICL5 in the experiment on Nucleic Acid [3] of 10 µM. The same molecule displayed an inhibition in the experiment with Nucleic Acid [11] of 10%. Moreover, the ICL50 in the experiment with Nucleic Acid [12] came out at 0.5 µM; in the experiment on Nucleic Acid [4] it was 20 µM; in the experiment on Nucleic Acid [7] it was 150 µM; in the experiment with Nucleic Acid [8] it was 1.5 µM. In the experiment with Tumor Cell line, this molecule gave a GI50 of 2.51 µM.
As for `CO[C@@]12[C@H](COC(N)=O)C3=C(C(=O)C(C)=C(NCCCCCCCCCCCCNC4=C(C)C(=O)C5=C(C4=O)[C@@H](OC(N)=O)[C@@]4(OC)[C@H]6N[C@H]6CN54)C3=O)N1C[C@@H]1N[C@@H]12`, in the experiment on Nucleic Acid [12], the ICL50 worked out at 1.7 µM. The GI50 in the experiment with Tumor Cell line is 4.47 µM. In the experiment on Nucleic Acid [5], this molecule registered a Cross linking of 10%.

The values above are taken from ChEMBL document CHEMBL1148332, “Mitomycin dimers: polyfunctional cross-linkers of DNA” (2004).
